{"source": "ChEMBL document CHEMBL4390639", "about": "“Design, Synthesis, and Biological Evaluation of Novel Allosteric Protein Disulfide Isomerase Inhibitors” (J Med Chem, 2019)", "key": {"[1]": {"system": "U-87 MG", "assay": "Down regulation of cleaved MMP2 expression in human U87MG cells at 10 uM measured after 24 hrs by Western blot analysis", "assay_type": "functional, cell-based", "settings": "U-87MG ATCC"}, "[2]": {"system": "U-87 MG", "assay": "Up regulation of BCO2 gene expression in human U87MG cells at 16 uM incubated for 4 hrs followed by bromouridine addition during last 30 mins of incubation by TRIzol-reagent based Bru-Seq analysis relative to control", "assay_type": "functional, U-87MG ATCC", "in_short": "(§1)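 U87MG cells exposed to compound or DMSO vehicle for 4 h, with 2 mM bromouridine added for the final 30 min. Total RNA isolated with TRIzol; Bru-labelled nascent RNA captured on anti-BrdU antibody-conjugated magnetic beads and sequenced. Transcript abundance expressed as RPKM relative to DMSO. Experiment performed once.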"}, "[3]": {"system": "U-87 MG", "assay": "Down regulation of AC010931.3 gene expression in human U87MG cells at 16 uM incubated for 4 hrs followed by bromouridine addition during last 30 mins of incubation by TRIzol-reagent based Bru-Seq analysis relative to control", "assay_type": "functional, U-87MG ATCC"}, "[4]": {"system": "U-87 MG", "assay": "Up regulation of TXNRD1 gene expression in human U87MG cells at 16 uM incubated for 4 hrs followed by bromouridine addition during last 30 mins of incubation by TRIzol-reagent based Bru-Seq analysis relative to control", "assay_type": "functional, U-87MG ATCC"}, "[5]": {"system": "U-87 MG", "assay": "Down regulation of AC139722.1 gene expression in human U87MG cells at 16 uM incubated for 4 hrs followed by bromouridine addition during last 30 mins of incubation by TRIzol-reagent based Bru-Seq analysis relative to control", "assay_type": "functional, U-87MG ATCC", "in_short": "as §1"}, "[6]": {"system": "U-87 MG", "assay": "Up regulation of KCNE4 gene expression in human U87MG cells at 16 uM incubated for 4 hrs followed by bromouridine addition during last 30 mins of incubation by TRIzol-reagent based Bru-Seq analysis relative to control", "assay_type": "functional, U-87MG ATCC", "in_short": "as §1"}, "[7]": {"system": "U-87 MG", "assay": "Down regulation of CYP1B1 gene expression in human U87MG cells at 16 uM incubated for 4 hrs followed by bromouridine addition during last 30 mins of incubation by TRIzol-reagent based Bru-Seq analysis relative to control", "assay_type": "functional, U-87MG ATCC"}, "[8]": {"system": "U-87 MG", "assay": "Down regulation of RAET1E gene expression in human U87MG cells at 16 uM incubated for 4 hrs followed by bromouridine addition during last 30 mins of incubation by TRIzol-reagent based Bru-Seq analysis relative to control", "assay_type": "functional, U-87MG ATCC", "in_short": "as §1"}, "[9]": {"system": "U-87 MG", "assay": "Down regulation of CTHRC1 gene expression in human U87MG cells at 16 uM incubated for 4 hrs followed by bromouridine addition during last 30 mins of incubation by TRIzol-reagent based Bru-Seq analysis relative to control", "assay_type": "functional, U-87MG ATCC", "in_short": "as §1"}, "[10]": {"system": "U-87 MG", "assay": "Down regulation of CSF3 gene expression in human U87MG cells at 16 uM incubated for 4 hrs followed by bromouridine addition during last 30 mins of incubation by TRIzol-reagent based Bru-Seq analysis relative to control", "assay_type": "functional, U-87MG ATCC", "in_short": "as §1"}, "[11]": {"system": "U-87 MG", "assay": "Up regulation of GCLC gene expression in human U87MG cells at 16 uM incubated for 4 hrs followed by bromouridine addition during last 30 mins of incubation by TRIzol-reagent based Bru-Seq analysis relative to control", "assay_type": "functional, U-87MG ATCC", "in_short": "as §1"}, "[12]": {"system": "U-87 MG", "assay": "Down regulation of LIF gene expression in human U87MG cells at 16 uM incubated for 4 hrs followed by bromouridine addition during last 30 mins of incubation by TRIzol-reagent based Bru-Seq analysis relative to control", "assay_type": "functional, U-87MG ATCC"}, "[13]": {"system": "U-87 MG", "assay": "Down regulation of LRRN3 gene expression in human U87MG cells at 16 uM incubated for 4 hrs followed by bromouridine addition during last 30 mins of incubation by TRIzol-reagent based Bru-Seq analysis relative to control", "assay_type": "functional, U-87MG ATCC", "in_short": "as §1"}, "[14]": {"system": "U-87 MG", "assay": "Up regulation of AC005324.3 gene expression in human U87MG cells at 16 uM incubated for 4 hrs followed by bromouridine addition during last 30 mins of incubation by TRIzol-reagent based Bru-Seq analysis relative to control", "assay_type": "functional, U-87MG ATCC", "in_short": "as §1"}, "[15]": {"system": "U-87 MG", "assay": "Inhibition of colony formation in human U87MG cells assessed as combination index at 1 to 30 uM measured after 24 hrs in presence of arsenic trioxide by crystal violet staining based assay", "assay_type": "functional, U-87MG ATCC"}, "[16]": {"system": "U-87 MG", "assay": "Cytotoxicity against human U87MG cells assessed as inhibition of cell proliferation at <IC50 treated for 24 hrs, measured after 10 days by colony formation assay relative to control"}, "[17]": {"system": "U-87 MG", "assay": "Down regulation of MYBL1 gene expression in human U87MG cells at 10 uM incubated for 4 hrs followed by bromouridine addition during last 30 mins of incubation by TRIzol-reagent based Bru-Seq analysis relative to control", "assay_type": "functional, U-87MG ATCC", "in_short": "(§2)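 Nascent transcription (Bru-seq) in U87MG cells: treatment at 10 μM for 4 h, with 2 mM bromouridine added for the final 30 min. Total RNA isolated with TRIzol; Bru-labelled RNA captured using anti-BrdU antibody on magnetic beads, then sequenced. Transcript traces reported as RPKM compared with DMSO-treated cells. Single experiment.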"}, "[18]": {"system": "U-87 MG", "assay": "Down regulation of NFIA gene expression in human U87MG cells at 10 uM incubated for 4 hrs followed by bromouridine addition during last 30 mins of incubation by TRIzol-reagent based Bru-Seq analysis relative to control", "assay_type": "functional, U-87MG ATCC", "in_short": "as §2"}, "[19]": {"system": "U-87 MG", "assay": "Up regulation of HSPA4L gene expression in human U87MG cells at 10 uM incubated for 4 hrs followed by bromouridine addition during last 30 mins of incubation by TRIzol-reagent based Bru-Seq analysis relative to control", "assay_type": "functional, U-87MG ATCC", "in_short": "as §1"}, "[20]": {"system": "U-87 MG", "assay": "Down regulation of HLA-DQB1 gene expression in human U87MG cells at 10 uM incubated for 4 hrs followed by bromouridine addition during last 30 mins of incubation by TRIzol-reagent based Bru-Seq analysis relative to control", "assay_type": "functional, U-87MG ATCC"}, "[21]": {"system": "U-87 MG", "assay": "Up regulation of ALOXE3 gene expression in human U87MG cells at 10 uM incubated for 4 hrs followed by bromouridine addition during last 30 mins of incubation by TRIzol-reagent based Bru-Seq analysis relative to control", "assay_type": "functional, U-87MG ATCC", "in_short": "as §1"}, "[22]": {"system": "U-87 MG", "assay": "Down regulation of MAD2L1 gene expression in human U87MG cells at 10 uM incubated for 4 hrs followed by bromouridine addition during last 30 mins of incubation by TRIzol-reagent based Bru-Seq analysis relative to control", "assay_type": "functional, U-87MG ATCC", "in_short": "as §2"}, "[23]": {"system": "U-87 MG", "assay": "Down regulation of ST8SIA4 gene expression in human U87MG cells at 10 uM incubated for 4 hrs followed by bromouridine addition during last 30 mins of incubation by TRIzol-reagent based Bru-Seq analysis relative to control", "assay_type": "functional, U-87MG ATCC", "in_short": "as §2"}, "[24]": {"system": "U-87 MG", "assay": "Up regulation of NUPR1 gene expression in human U87MG cells at 10 uM incubated for 4 hrs followed by bromouridine addition during last 30 mins of incubation by TRIzol-reagent based Bru-Seq analysis relative to control", "assay_type": "functional, U-87MG ATCC", "in_short": "as §1"}, "[25]": {"system": "U-87 MG", "assay": "Down regulation of C11orf87 gene expression in human U87MG cells at 10 uM incubated for 4 hrs followed by bromouridine addition during last 30 mins of incubation by TRIzol-reagent based Bru-Seq analysis relative to control", "assay_type": "functional, U-87MG ATCC"}, "[26]": {"system": "U-87 MG", "assay": "Up regulation of TM4SF19-TCTEX1D2 gene expression in human U87MG cells at 10 uM incubated for 4 hrs followed by bromouridine addition during last 30 mins of incubation by TRIzol-reagent based Bru-Seq analysis relative to control", "assay_type": "functional, U-87MG ATCC", "in_short": "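U87MG cells treated 4 h with test compound (10 or 16 μM, as per line) or DMSO; 2 mM bromouridine added for final 30 min. Total RNA isolated with TRIzol, Bru-labelled nascent RNA captured with anti-BrdU antibody magnetic beads and sequenced; transcript abundance (RPKM) compared with DMSO control. Single experiment.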"}}, "note": "Active and inactive are the calls of the source. No cut-off for these calls is given here."}
{"smiles": "O=C(/C=C/c1ccc(-c2cccnc2)cc1)c1cccc(O)c1", "values": [{"measurement": "Activity", "setting": "[1]", "value": "Active"}]}
{"smiles": "COC(=O)c1cccc(/C=C/C(=O)c2cccc(O)c2)c1", "values": [{"measurement": "fold change (FC)", "setting": "[2]", "value": 1.9}, {"measurement": "fold change (FC)", "setting": "[3]", "value": 3.2}, {"measurement": "fold change (FC)", "setting": "[4]", "value": 5.4}, {"measurement": "fold change (FC)", "setting": "[5]", "value": 4.7}, {"measurement": "fold change (FC)", "setting": "[6]", "value": 5.1}, {"measurement": "fold change (FC)", "setting": "[7]", "value": 2.8}, {"measurement": "fold change (FC)", "setting": "[8]", "value": 3.4}, {"measurement": "fold change (FC)", "setting": "[9]", "value": 3.4}, {"measurement": "fold change (FC)", "setting": "[10]", "value": 8.3}, {"measurement": "fold change (FC)", "setting": "[11]", "value": 1.9}, {"measurement": "fold change (FC)", "setting": "[12]", "value": 2.7}, {"measurement": "fold change (FC)", "setting": "[13]", "value": 3.6}, {"measurement": "fold change (FC)", "setting": "[14]", "value": 5.3}]}
{"smiles": "N#Cc1cccc(/C=C/C(=O)c2ccc(O)cc2)c1", "values": [{"measurement": "CI", "setting": "[15]", "value": "<1"}]}
{"smiles": "CCCCCN(CCCCC)S(=O)(=O)c1ccc(C(=O)/C=C/c2cccc(C#N)c2)cc1", "values": [{"measurement": "inhibition (INH)", "setting": "[16]", "value": ">50", "unit": "%"}, {"measurement": "fold change (FC)", "setting": "[17]", "value": 2.6}, {"measurement": "fold change (FC)", "setting": "[18]", "value": 2.4}, {"measurement": "fold change (FC)", "setting": "[19]", "value": 8.6}, {"measurement": "fold change (FC)", "setting": "[20]", "value": 2.9}, {"measurement": "fold change (FC)", "setting": "[21]", "value": 17}, {"measurement": "fold change (FC)", "setting": "[22]", "value": 2.4}, {"measurement": "fold change (FC)", "setting": "[23]", "value": 3.1}, {"measurement": "fold change (FC)", "setting": "[24]", "value": 11.8}, {"measurement": "fold change (FC)", "setting": "[25]", "value": 2.4}, {"measurement": "fold change (FC)", "setting": "[26]", "value": 8.7}]}
